Data on 6 compounds can be found in article PMC7381488 (EBioMedicine, 2020).

Series [1] can be described thus: Intracellular TFV-DP and FTC-TP in PBMCs of macaques after a single oral dose. The class given is in vivo. To be noted: for peak intracellular concentration in PBMCs: macaques n=4, 20 mg/kg FTC, 1•5 mg/kg TAF, 30 mg/kg EVG/COBI oral, at 24h, median [range]; for time of peak in PBMCs: macaques, single oral dose. The method in brief: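 Four macaques were gavaged once with FTC 20 mg/kg, TAF 1•5 mg/kg, EVG 30 mg/kg and COBI 30 mg/kg in PEG 400/TPGS/phosphate buffer vehicle. PBMCs were sampled over time and lysed in cold 80% methanol, then stored at -80C. TFV-DP and FTC-TP were measured by LC-MS-MS, with LLOQs of 100 and 500 fmol/sample respectively.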

The format of series [2] is in vivo, humans. To be noted: for peak intracellular concentration in PBMCs: humans n=7, single Genvoya tablet (200 mg FTC/10 mg TAF/150 mg EVG/150 mg COBI), at 4h, median [range]; for time of peak in PBMCs: humans, single Genvoya tablet. The method in brief: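 Seven HIV-negative men took a single oral tablet (200 mg FTC/10 mg TAF/150 mg EVG/150 mg COBI), with PBMCs collected at each time point. Cells were lysed in cold 80% methanol and stored at -80C. TFV-DP and FTC-TP were quantified by LC-MS-MS, with LLOQ 100 fmol/sample for TFV-DP and 500 fmol/sample for FTC-TP.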

Series [3] in a line: Drug concentrations in rectal tissues of macaques 24h after oral dosing. To be noted: for rectal tissue concentration, macaques compared with humans: p=0•43 (EVG), p=0•073 (FTC), p=1 (TFV). The class given is in vivo. The method in brief: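 Macaques received one oral gavage solution (20 mg/kg FTC, 1•5 mg/kg TAF, 30 mg/kg EVG, 30 mg/kg COBI) in 65% PEG 400/20% TPGS/15% phosphate buffer pH 8. Mucosal biopsies were taken about 5-6 cm above the anal aperture 24 h post-dose: FTC/EVG in 12 animals, TFV-DP/FTC-TP in 4. Analysis was by HPLC-MS/MS or LC-MS-MS. Median biopsy weight was 0•037 g. Comparison with humans used the Wilcoxon rank sum test.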

A short description of series [4]: Drug concentrations in rectal tissues of humans 24h after a single tablet. The class given is in vivo. In outline: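 Seven HIV-negative men aged 18-49 each took one observed oral tablet (200 mg FTC/10 mg TAF/150 mg EVG/150 mg COBI). Rectal biopsies were taken 24 h later. TFV, FTC and EVG were measured by HPLC-MS/MS against a 0•5-2000 ng/mL human-plasma standard curve (LLOQ 10 ng/mL). Intracellular TFV-DP and FTC-TP were measured by LC-MS-MS. Median biopsy weight for extracellular drugs was 0•020 g.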

Series [5] is classed as in vivo, macaques. In outline: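 PEP arms were dosed by oral gavage at +2h (n=5), +6h (n=6), +24h (n=6) or +24h/+48h (n=6) after rectal SHIV162P3 exposure. Dosing and challenge recurred every two weeks for up to 8 exposures. PBMC TFV-DP and FTC-TP were measured at each subsequent challenge, 2 weeks after dosing, and reported as medians. Values below LLOQ were set to 10 fmol/10^6 cells.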

Series [6] relates to virus. The following applies: added between 6 and 10 h after virus exposure; cited from earlier work.
The format of series [7] is in vivo, rhesus macaques. The following applies: 30 mg/kg EVG + 30 mg/kg COBI vs 50 mg/kg EVG alone, macaques.
The conditions of series [8]: macaques, cited from earlier work.

SMILES strings stand for the structures. “Also recorded” adds a separate entry of the source. Where two headings read alike, the source gives them in different places.

As for `C[C@@H](Cn1cnc2c(N)ncnc21)OCP(=O)(O)OP(=O)(O)OP(=O)(O)O` [TFV-DP], the “peak intracellular concentration in PBMCs” value is 746 [509–1828] fmols/10^6 cells in series [1] and 299 [121–523] fmols/10^6 cells in series [2]. Moreover, the figures for the “time of peak in PBMCs” value in series [1] and in series [2] were 24 h and 4 h, respectively. Further, the “median intracellular level in rectal tissue” value in series [3] (macaques, 24h after single oral dose) is reported as 10,600 fmols/mg; in series [4] (24h after single Genvoya tablet), 17,100 fmols/mg of tissue. Also, the “median residual level in PBMCs at time of SHIV challenge” value in series [5] (+2h arm) and in series [5] (+6h arm) was “< LLOQ; also recorded: below the limit of detection” throughout.
On to `C[C@H](Cn1cnc2c(N)ncnc21)OCP(=O)(O)O` [TFV, tenofovir], for which, in series [3] (24h after dosing), the “rectal tissue concentration, macaques compared with humans” value is on record as “similar”.
On to `Cc1nnc(C(=O)NC(C)(C)c2nc(C(=O)NCc3ccc(F)cc3)c(O)c(=O)n2C)o1` [RAL, raltegravir], for which the “post-infection inhibition in culture” value in series [6] was “high post-infection inhibition”.
Take `Nc1nc(=O)n([C@@H]2CS[C@H](COP(=O)(O)OP(=O)(O)OP(=O)(O)O)O2)cc1F` [FTC-TP]: the “peak intracellular concentration in PBMCs” value in series [1] was 1737 [1153–3523] fmols/10^6 cells; in series [2], 4215 [3630–7,150] fmols/10^6 cells. Besides, the “time of peak in PBMCs” value amounted to 24 h in series [1] and 4 h in series [2]. Besides, the “detection in rectal tissue” value in series [3] (macaques, 24h after dosing) is given as “mostly undetectable”; in series [4] (24h after dosing) it was “mostly undetectable”. Moreover, the “residual level in PBMCs at the time of virus challenges” value in series [5] (PEP arms) is on record as “did not detect any residual FTC-TP”.
Turning to `COc1cc2c(cc1Cc1cccc(Cl)c1F)c(=O)c(C(=O)O)cn2[C@H](CO)C(C)C` [EVG, elvitegravir], the “increase of plasma Cmax and AUC0-24h by co-administration of COBI” value in series [7] is on record as “about 4 fold”. Also, the “rectal tissue concentration, macaques compared with humans” value in series [3] (24h after dosing) is on record as “similar”. In addition, in series [8] (50 mg/kg EVG oral, no COBI), the “plasma AUC0-24h of EVG without a booster” value is 4000 ngxh/ml and the “plasma Cmax of EVG without a booster” value is 280 ng/mL. Also, the “time in secretions above the protein-adjusted 95% inhibition concentration” value in series [8] (single oral dose, rectal and vaginal secretions) was above 48 h. Besides, in series [8] (single oral dose), the “EVG concentration in rectal secretions relative to plasma” value is on record as 694 fold and the “EVG concentration in vaginal secretions relative to plasma” value is 114 fold.
As for `Nc1nc(=O)n([C@@H]2CS[C@H](CO)O2)cc1F` [FTC, emtricitabine], in series [3] (24h after dosing), the “rectal tissue concentration, macaques compared with humans” value was “similar”.
